Published values from different studies.
Compare with care: the assays were run in different laboratories.
Route: intravenous

| SMILES | system | conditions | endpoint | result |
| --- | --- | --- | --- | --- |
| N=c1c2c(-c3ccccc3)c(-c3ccccc3)n(Cc3ccccc3)c2ncn1[C@H]1CC[C@H](O)CC1 | male Sprague-Dawley rat, plasma | 2 mg/kg, single dose | clearance | 19.6 mL/min/kg |
| CN(C)C(=O)Oc1cc(OC(=O)N(C)C)cc(-c2cc3ccc(O)cc3o2)c1 | male rat, plasma | 5 mg/kg | clearance | 140 mL/min/kg |
| CCCC[C@@H]1NC(=O)[C@H](Cc2ccc(O)cc2)NC(=O)[C@@H]2CCCN2C(=O)[C@H](CC(=O)O)NC(=O)[C@H](C)NC(=O)[C@H](Cc2ccccc2)NC(=O)[C@@H]2CSCCC(=O)N3CN(CN(C3)C(=O)CCSC[C@@H](C(=O)N[C@@H](CNC(=O)CCc3cn(CCOCCOCCOCCN(CCOCCOCCOCCC(=O)N[C@H]4CSCCC(=O)N5CN6CN(C5)C(=O)CCSC[C@H](NC(=O)[C@@H](CC(=O)O)NC(=O)[C@H](Cc5cccc7ccccc57)NC(=O)[C@@H]5CCCN5C4=O)C(=O)N[C@@H](CCSC)C(=O)N[C@@H](CCCCNC(=N)N)C(=O)N[C@@H](CC(=O)O)C(=O)N[C@@H](Cc4c[nH]c5ccccc45)C(=O)N[C@@H](CO)C(=O)N[C@@H]([C@@H](C)O)C(=O)N4CCC[C@H]4C(=O)N4C[C@H](O)C[C@H]4C(=O)N[C@@H](Cc4c[nH]c5ccccc45)C(=O)N[C@H](C(N)=O)CSCCC6=O)CCOCCOCCOCCn4cc(CCC(=O)NC[C@H](NC(=O)[C@@H]5CSCCC(=O)N6CN7CN(C6)C(=O)CCSC[C@H](NC(=O)[C@H](Cc6ccc(O)cc6)NC(=O)[C@@H]6CCCN6C(=O)[C@@H](C)NC(=O)[C@H](CCC(=O)O)NC(=O)[C@@H]6CCCN6C(=O)[C@H](CC(C)(C)C)NC(=O)[C@@H](NC(C)=O)CSCCC7=O)C(=O)N[C@@H](Cc6ccccc6)C(=O)N[C@@H](C)C(=O)N[C@@H](CC(=O)O)C(=O)N6CCC[C@H]6C(=O)N[C@@H](Cc6ccc(O)cc6)C(=O)N[C@@H](CCCC)C(=O)N5)C(N)=O)nn4)nn3)C(N)=O)NC1=O)C(=O)CCSC[C@H](NC(C)=O)C(=O)N[C@@H](CC(C)(C)C)C(=O)N1CCC[C@H]1C(=O)N[C@@H](CCC(=O)O)C(=O)N[C@H](C)C(=O)N1CCC[C@H]1C(=O)N[C@@H](Cc1ccc(O)cc1)C(=O)N2 | rat, plasma | 2 mg/kg | clearance | 8.7 mL/min/kg |
| Cn1cnc(Cn2c(=O)[nH]/c(=N\c3cc4cn(C)nc4cc3Cl)n(Cc3cc(F)c(F)cc3F)c2=O)n1 | male Sprague-Dawley rat, plasma | 5 mg/kg | clearance | 1.03 mL/min/kg |
| CCCC[C@@H]1NC(=O)[C@H](Cc2ccc(O)cc2)NC(=O)[C@@H]2CCCN2C(=O)[C@H](CC(=O)O)NC(=O)[C@H](C)NC(=O)[C@H](Cc2ccccc2)NC(=O)[C@@H]2CSCCC(=O)N3CN(CN(C3)C(=O)CCSC[C@H](NC(C)=O)C(=O)N[C@@H](CC(C)(C)C)C(=O)N[C@@H](CCC(=O)O)C(=O)N[C@@H](CCC(=O)O)C(=O)N[C@H](CCCCNC(=O)CCc3cn(CCOCCOCCOCCN(CCOCCOCCOCCC(=O)N[C@H]4CSCCC(=O)N5CN6CN(C5)C(=O)CCSC[C@H](NC(=O)[C@@H](CC(=O)O)NC(=O)[C@H](Cc5cccc7ccccc57)NC(=O)[C@@H]5CCCN5C4=O)C(=O)N[C@@H](CCSC)C(=O)N[C@@H](CCCCNC(=N)N)C(=O)N[C@@H](CC(=O)O)C(=O)N[C@@H](Cc4c[nH]c5ccccc45)C(=O)N[C@@H](CO)C(=O)N[C@@H]([C@@H](C)O)C(=O)N4CCC[C@H]4C(=O)N4C[C@H](O)C[C@H]4C(=O)N[C@@H](Cc4c[nH]c5ccccc45)C(=O)N[C@H](C(N)=O)CSCCC6=O)CCOCCOCCOCCn4cc(CCC(=O)NCCCC[C@H]5NC(=O)[C@H](CCC(=O)O)NC(=O)[C@H](CCC(=O)O)NC(=O)[C@H](CC(C)(C)C)NC(=O)[C@@H](NC(C)=O)CSCCC(=O)N6CN7CN(C6)C(=O)CCSC[C@H](NC(=O)[C@H](Cc6ccc(O)cc6)NC(=O)[C@@H]6CCCN6C5=O)C(=O)N[C@@H](Cc5ccccc5)C(=O)N[C@@H](C)C(=O)N[C@@H](CC(=O)O)C(=O)N5CCC[C@H]5C(=O)N[C@@H](Cc5ccc(O)cc5)C(=O)N[C@@H](CCCC)C(=O)N[C@H](C(N)=O)CSCCC7=O)nn4)nn3)C(=O)N3CCC[C@H]3C(=O)N[C@@H](Cc3ccc(O)cc3)C(=O)N2)C(=O)CCSC[C@@H](C(N)=O)NC1=O | rat, plasma | 2 mg/kg | clearance | 11 mL/min/kg |
| Cc1cc(C)nc(Nc2ncc(C(=O)NCCc3c(C)[nH]c4ccccc34)cn2)c1 | Sprague-Dawley rat, plasma | – | clearance | 81 mL/min/kg |
| O=C(O)CCCO | male Sprague-Dawley rat, urine | 600 mg/kg | renal clearance | 1.89 mL/min/kg |
| O=C1c2cc(COc3ccccc3)nn2CCC1c1ccc(F)cc1 (stereo not drawn) | male Sprague-Dawley rat, plasma | 0.2 mg/kg | clearance | 120 mL/min/kg |
| [2H]C([2H])(c1cc(F)c(F)cc1F)n1c(=O)n(Cc2ncn(C)n2)c(=O)[nH]/c1=N\c1cc2cn(C)nc2cc1Cl | male Sprague-Dawley rat, plasma | 5 mg/kg | clearance | 1.11 mL/min/kg |
| C[C@H](C(=O)N[C@H]1COc2ccccc2[C@@H]1S(C)(=O)=O)c1ccc(F)cc1 | male Sprague-Dawley rat, plasma | 0.5 mg/kg | clearance | 10 mL/min/kg |
| CCCC[C@@H]1NC(=O)[C@H](Cc2ccc(O)cc2)NC(=O)[C@@H]2CCCN2C(=O)[C@H](CC(=O)O)NC(=O)[C@H](C)NC(=O)[C@H](Cc2ccccc2)NC(=O)[C@@H]2CSCCC(=O)N3CN(CN(C3)C(=O)CCSC[C@@H](C(=O)N[C@@H](C)C(N)=O)NC1=O)C(=O)CCSC[C@H](NC(=O)[C@H](C)NC(C)=O)C(=O)N[C@@H]([C@@H](C)CC)C(=O)N[C@@H](CCC(=O)O)C(=O)N[C@@H](CCC(=O)O)C(=O)N[C@H](CCCCNC(=O)CCc1cn(CCOCCOCCOCCN(CCOCCOCCOCCC(=O)N[C@H]3CSCCC(=O)N4CN5CN(C4)C(=O)CCSC[C@H](NC(=O)[C@@H](CC(=O)O)NC(=O)[C@H](Cc4cccc6ccccc46)NC(=O)[C@@H]4CCCN4C3=O)C(=O)N[C@@H](CCSC)C(=O)N[C@@H](CCCCNC(=N)N)C(=O)N[C@@H](CC(=O)O)C(=O)N[C@@H](Cc3c[nH]c4ccccc34)C(=O)N[C@@H](CO)C(=O)N[C@@H]([C@@H](C)O)C(=O)N3CCC[C@H]3C(=O)N3C[C@H](O)C[C@H]3C(=O)N[C@@H](Cc3c[nH]c4ccccc34)C(=O)N[C@H](C(N)=O)CSCCC5=O)CCOCCOCCOCCn3cc(CCC(=O)NCCCC[C@H]4NC(=O)[C@H](CCC(=O)O)NC(=O)[C@H](CCC(=O)O)NC(=O)[C@H]([C@@H](C)CC)NC(=O)[C@@H](NC(=O)[C@H](C)NC(C)=O)CSCCC(=O)N5CN6CN(C5)C(=O)CCSC[C@H](NC(=O)[C@H](Cc5ccc(O)cc5)NC(=O)[C@H](CCC(N)=O)NC4=O)C(=O)N[C@@H](Cc4ccccc4)C(=O)N[C@@H](C)C(=O)N[C@@H](CC(=O)O)C(=O)N4CCC[C@H]4C(=O)N[C@@H](Cc4ccc(O)cc4)C(=O)N[C@@H](CCCC)C(=O)N[C@H](C(=O)N[C@@H](C)C(N)=O)CSCCC6=O)nn3)nn1)C(=O)N[C@@H](CCC(N)=O)C(=O)N[C@@H](Cc1ccc(O)cc1)C(=O)N2 | rat, plasma | 2 mg/kg | clearance | 9.8 mL/min/kg |
| CCCCCCCC(=O)N[C@@H](CCCCN)C(=O)N[C@@H](CCCCN)C(=O)N[C@@H](C)C(=O)N[C@@H](CC(C)C)C(=O)N[C@@H](CCCCN)C(=O)N[C@@H](CC(C)C)C(=O)N[C@@H](C)C(=O)N[C@@H](CCCCN)C(=O)N[C@@H](CCCCN)C(=O)N1CCC[C@H]1C(=O)N[C@@H](CC(C)C)C(=O)N[C@@H](CCCCN)C(=O)N[C@@H](CC(C)C)C(=O)N[C@@H](CC(C)C)C(=O)N[C@@H](CCCCN)C(N)=O | male Sprague-Dawley rat, blood | 3 mg/kg, infusion | clearance | 192 mL/min/kg |
